Results: ChEMBL document CHEMBL1671760, “Pharmacokinetics and pharmacogenomics of once-daily raltegravir and atazanavir in healthy volunteers” (Antimicrob Agents Chemother, 2010)

Legend:
[1] = Apparent clearance of oral drug in healthy human assessed as drug excreted unchanged at 400 mg, po Bid for 1 week by LC-MS/MS analysis; type: ADME, organism-based; settings: in vivo, read-out: Fraction excreted unchanged
Summary of the method: (§1)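 Raltegravir 400 mg was given twice daily for 1 week, with 12-h plasma and urine profiles measured by LC-MS-MS. Apparent oral clearance was dose/AUC over the dosing interval. Renal clearance was the amount excreted in urine divided by plasma AUC over the same interval. Fe/F was Ae/(dose/F), with F unknown.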

Plasma [2] = assay: Plasma concentration in healthy human assessed as raltegravir-glucoronide at 400 mg, po […] coadministered with atazanavir 400 mg, po qd for 1 week measured 12 hrs post dose by LC-MS/MS analysis; type: ADME, organism-based; settings: in vivo
Summary of the method: (§2)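 Arm B of a crossover in healthy adults (24–51 y), separated from the other arm by at least 3 days. Subjects took raltegravir 400 mg plus atazanavir 400 mg once daily for 1 week in a semifasted state. Plasma was sampled over 24 h after a witnessed dose. Raltegravir was quantified by LC-MS-MS after acetonitrile protein precipitation, and the glucuronide by negative-mode SRM (m/z 619.1→316.0) with a d3 internal standard. Noncompartmental analysis used the linear trapezoidal rule.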

Homo sapiens [3] = assay: AUC (12 to 24 hrs) in healthy human assessed as raltegravir-glucoronide at 400 mg, po […] coadministered with atazanavir 400 mg, po qd for 1 week by LC-MS/MS analysis; type: ADME, organism-based, Plasma; design: time 12-24 hr, dose 400 mg, route oral; settings: in vivo; summary of the method: as §2
Plasma [4] = assay: Ctau in healthy human plasma assessed as raltegravir-glucoronide at 400 mg, po Bid for 1 week by LC-MS/MS analysis; type: ADME, organism-based; settings: in vivo, 168 h
Summary of the method: (§3)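 Healthy volunteers (24–51 y) took raltegravir 400 mg twice daily for 1 week in a crossover with at least 3 days between arms, dosing ≥1 h before or 2 h after food. After a witnessed dose, blood was drawn at 1, 2, 4, 8 and 12 h, with meals from 1 h. Plasma was analysed by LC-MS-MS after acetonitrile precipitation, using noncompartmental linear-trapezoidal AUC and log10-transformed geometric means.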

[5] = Apparent total plasma clearance in healthy human at 400 mg, po Bid for 1 week by LC-MS/MS analysis; type: ADME, organism-based; summary of the method: as §1
[6] = Drug level in healthy human urine at 400 mg, po Bid coadministered with atazanavir 400 mg, po qd for 1 week measured at 12 to 24 hrs post dose by LC-MS/MS analysis; type: ADME, organism-based; settings: in vivo, in the assay text read “po qd” for “po Bid”
Summary of the method: (§4)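 Steady state was reached after 1 week of once-daily raltegravir 400 mg with atazanavir 400 mg in healthy adults. All urine was collected over 24 h after the witnessed dose and combined into 2-h pools. Raltegravir and raltegravir-glucuronide were assayed by LC-MS-MS, and amounts excreted were summed for 0–12 h and 12–24 h.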

[7] = Plasma concentration in healthy human at 400 mg, po qd coadministered with atazanavir 400 mg, po qd for 1 week measured 12 hrs post dose by LC-MS/MS analysis
[8] = Apparent clearance of oral drug in healthy human assessed as drug excreted unchanged at 400 mg, po […] coadministered with atazanavir 400 mg, po qd for 1 week by LC-MS/MS analysis; type: ADME, organism-based; settings: in vivo, read-out: Fraction excreted unchanged
Summary of the method: (§5)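 Once-daily raltegravir 400 mg with atazanavir 400 mg was given for 1 week, with plasma and urine collected over 24 h and assayed by LC-MS-MS. Clearances were computed noncompartmentally: CL/F = dose/AUC(τ), renal CL = urinary amount/plasma AUC over the same interval, and Fe/F = Ae/(dose/F).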

Homo sapiens [9] = assay: AUC (0 to tau) in human at 400 mg, po Bid coadministered with atazanavir 400 mg, po qd for 1 week by LC-MS/MS analysis; type: ADME, organism-based, Plasma; settings: in vivo, 168 h, in the assay text read “po qd” for “po Bid”; summary of the method: as §2
Plasma [10] = assay: Ctau in healthy human plasma assessed as raltegravir-glucoronide at 400 mg, […] coadministered with atazanavir 400 mg, po qd for 1 week by LC-MS/MS analysis; type: ADME, organism-based; settings: in vivo, 168 h; summary of the method: as §2
[11] = AUC (12 to24 hrs) in healthy human at 400 mg, po qd coadministered with atazanavir 400 mg, po qd for 1 week by LC-MS/MS analysis; settings: plasma
[12] = Drug level in healthy human urine at 400 mg, po Bid for 1 week measured at 0-12 hrs post dose by LC-MS/MS analysis; type: ADME, organism-based; settings: in vivo
Summary of the method: (§6)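 Healthy volunteers took raltegravir 400 mg twice daily for 1 week. After the witnessed dose, all urine was collected over 12 h and pooled into 2-h aliquots, then frozen at −70°C. Raltegravir and its glucuronide were measured by LC-MS-MS, and amounts were summed over 0–12 h. Values are geometric means of log10-transformed data.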

[13] = Plasma concentration in healthy human at 400 mg, po Bid for 1 week measured 12 hrs post dose by LC-MS/MS analysis; type: ADME, organism-based; summary of the method: as §3
[14] = Ratio of drug level to raltegravir-glucoronide level in healthy human urine at 400 mg, po Bid coadministered with atazanavir 400 mg, po qd for 1 week by LC-MS/MS analysis; type: ADME, organism-based; settings: in vivo, 168 h, in the assay text read “po qd” for “po Bid”; summary of the method: as §4
[15] = Ratio of drug level to raltegravir-glucoronide level in healthy human urine at 400 mg, po Bid for 1 week by LC-MS/MS analysis; type: ADME, organism-based; settings: in vivo, 168 h; summary of the method: as §6
[16] = Drug level in healthy human urine assessed as raltegravir-glucoronide at 400 mg, […] coadministered with atazanavir 400 mg, po qd for 1 week measured at 12 to 24 hrs post dose by LC-MS/MS analysis; type: ADME, organism-based; settings: in vivo; summary of the method: as §4
Plasma [17] = assay: Cmax in healthy human plasma assessed as raltegravir-glucoronide at 400 mg, po Bid for 1 week by LC-MS/MS analysis; type: ADME, organism-based; design: dose 400 mg, route oral; settings: in vivo, 168 h; summary of the method: as §3
[18] = AUC (0 to12 hrs) in healthy human at 400 mg, po qd coadministered with atazanavir 400 mg, po qd for 1 week by LC-MS/MS analysis; settings: plasma
[19] = AUC (0 to12 hrs) in healthy human at 400 mg, po Bid for 1 week by LC-MS/MS analysis; type: ADME, organism-based; design: dose 400 mg, time < 12 hr, route oral; settings: plasma; summary of the method: as §3
[20] = Drug level in healthy human urine at 400 mg, po Bid coadministered with atazanavir 400 mg, po qd for 1 week measured at 0-12 hrs post dose by LC-MS/MS analysis; type: ADME, organism-based; settings: in vivo, in the assay text read “po qd” for “po Bid”; summary of the method: as §4
[21] = Drug level in healthy human urine assessed as raltegravir-glucoronide at 400 mg, […] coadministered with atazanavir 400 mg, po qd for 1 week measured at 0-12 hrs post dose by LC-MS/MS analysis; type: ADME, organism-based; settings: in vivo; summary of the method: as §4
Plasma [22] = assay: Plasma concentration in healthy human assessed as raltegravir-glucoronide at 400 mg, po Bid for 1 week measured 12 hrs post dose by LC-MS/MS analysis; type: ADME, organism-based; settings: in vivo; summary of the method: as §3
[23] = Renal clearance in healthy human at 400 mg, […] coadministered with atazanavir 400 mg, po qd for 1 week by LC-MS/MS analysis; type: ADME, organism-based; settings: plasma, read-out: CL_renal; summary of the method: as §5
[24] = Drug level in healthy human urine assessed as raltegravir-glucoronide at 400 mg, po Bid for 1 week measured at 0-12 hrs post dose by LC-MS/MS analysis; type: ADME, organism-based; settings: in vivo; summary of the method: as §6
Homo sapiens [25] = assay: AUC (0 to12 hrs) in healthy human assessed as raltegravir-glucoronide at 400 mg, po Bid for 1 week by LC-MS/MS analysis; type: ADME, organism-based, Plasma; design: dose 400 mg, time < 12 hr, route oral; settings: in vivo, 12 h; summary of the method: as §3
[26] = Ctau in healthy human plasma at 400 mg, po Bid for 1 week by LC-MS/MS analysis; type: ADME, organism-based; settings: read-out: Ctau; summary of the method: as §3
[27] = Apparent total plasma clearance in healthy human at 400 mg, po Bid coadministered with atazanavir 400 mg, po qd for 1 week by LC-MS/MS analysis; type: ADME, organism-based; settings: in the assay text read “po qd” for “po Bid”; summary of the method: as §5
[28] = Cmax in healthy human plasma at 400 mg, po Bid for 1 week by LC-MS/MS analysis; type: ADME, organism-based; design: dose 400 mg, route oral; summary of the method: as §3
[29] = Cmax in healthy human plasma at 400 mg, po qd coadministered with atazanavir 400 mg, po qd for 1 week by LC-MS/MS analysis
[30] = Ctau in healthy human plasma at 400 mg, po qd coadministered with atazanavir 400 mg, po qd for 1 week by LC-MS/MS analysis
Plasma [31] = assay: Renal clearance in healthy human assessed as raltegravir-glucoronide at 400 mg, po Bid for 1 week by LC-MS/MS analysis; type: ADME, organism-based; settings: in vivo, 168 h; summary of the method: as §1
[32] = AUC (0 to tau) in healthy human at 400 mg, po Bid for 1 week by LC-MS/MS analysis; type: ADME, organism-based; settings: plasma; summary of the method: as §3
Plasma [33] = assay: Cmax in healthy human plasma assessed as raltegravir-glucoronide at 400 mg, […] coadministered with atazanavir 400 mg, po qd for 1 week by LC-MS/MS analysis; type: ADME, organism-based; design: dose 400 mg, route oral; settings: in vivo, 168 h; summary of the method: as §2
[34] = Renal clearance in healthy human at 400 mg, po Bid for 1 week by LC-MS/MS analysis; type: ADME, organism-based; settings: plasma, read-out: CL_renal; summary of the method: as §1
Plasma [35] = assay: Renal clearance in healthy human assessed as raltegravir-glucoronide at […] coadministered with atazanavir 400 mg, po qd for 1 week by LC-MS/MS analysis; type: ADME, organism-based; settings: in vivo, 168 h; summary of the method: as §5

Question: What does the source list for `Cc1nnc(C(=O)NC(C)(C)c2nc(C(=O)NCc3ccc(F)cc3)c(O)c(=O)n2C)o1` [RALTEGRAVIR]?
Answer: dose excreted at 168 h [1]: 2.9%; Cp (Plasma [2]): 41 ng/mL; AUC (Homo sapiens [3]): 342 ng·h/mL; Ctau (Plasma [4]): 45 ng/mL; CL/F [5]: 1890 mL/min; Drug uptake [6]: 0.41 mg; concentration at 12 h [7]: 69 ng/mL; dose excreted at 168 h [8]: 3.5%; AUC (Homo sapiens [9]): 6080 ng·h/mL; Ctau (Plasma [10]): 8 ng/mL; AUC [11]: 875 ng·h/mL; Drug uptake [12]: 11.66 mg; concentration at 12 h [13]: 46 ng/mL; Ratio [14]: 7.81; Ratio [15]: 7.08; Drug uptake [16]: 7.03 mg; Cmax (Plasma [17]): 799 ng/mL; AUC at 12 h [18]: 4660 ng·h/mL; AUC at 12 h [19]: 3530 ng·h/mL; Drug uptake [20]: 10.81 mg; Drug uptake [21]: 84.51 mg; Cp (Plasma [22]): 45 ng/mL; CL renal at 168 h [23]: 39 mL/min; Drug uptake [24]: 82.5 mg; AUC (Homo sapiens [25]): 3267 ng·h/mL; concentration at 168 h [26]: 46 ng/mL; CL/F [27]: 1100 mL/min; Cmax [28]: 1020 ng/mL; Cmax [29]: 1400 ng/mL; concentration at 168 h [30]: 18 ng/mL; CL_renal (Plasma [31]): 421 mL/min; AUC tau at 168 h [32]: 3530 ng·h/mL; Cmax (Plasma [33]): 458 ng/mL; CL renal at 168 h [34]: 55 mL/min; CL_renal (Plasma [35]): 692 mL/min
